Where a SMILES comes first, the peptide text is derived from it. [ ]: non-standard residue; d: D form. aThr = C[C@H](O)[C@H](N)C(=O)O
Key:
[1] = system: Human immunodeficiency virus 1; test: Antiviral activity against HIV1 3B infected in human CEM-SS cells assessed as inhibition of viral replication after 6 days by XTT assay; format: functional, organism-based
Outline: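 Peptides were added in triplicate at six serial concentrations, 0.32–100 μg/ml. Cultures were held at 37°C, 5% CO2 for 6 days, then stained with XTT. EC50 (virus inhibition) and TC50 (cell viability) were derived from the XTT read-out, and TI was taken from these.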

[2] = Cytotoxicity against human CEM-SS cells infected with HIV1 3B after 6 days by XTT assay; format: cell-based; conditions: read-out: TC50
[3] = Therapeutic index, ratio of TC50 for human CEM-SS cells infected with HIV1 3B to EC50 for HIV1 3B infected in human CEM-SS cells; format: cell-based; conditions: read-out: TI
Outline: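 CEM-SS cells (2.5 × 10^3/well) in RPMI 1640 with 10% heat-inactivated FBS were infected with HIV-1 IIIB (MOI 0.0005–0.001). Peptides were added in triplicate at six serial concentrations, 0.32–100 μg/ml. Cultures were held at 37°C, 5% CO2 for 6 days, then stained with XTT. EC50 (virus inhibition) and TC50 (cell viability) were derived from the XTT read-out, and TI was taken from these.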

[4] = Human immunodeficiency virus 1, 3B, CEM-SS, 144 h

| Compound | EC50 [1, 4] [µM] | CC50 at 144 h [2] [µM] | selectivity ratio [3] | EC50 ([1]; cem-ss) [µM] |
| --- | --- | --- | --- | --- |
| CC[C@H](C)[C@H](NC(=O)[C@H](CC(C)C)NC(=O)[C@@H]1CCCN1C(=O)[C@H](Cc1ccccc1)NC(=O)[C@H](CC(C)C)NC(=O)[C@@H](N)Cc1ccccc1)C(=O)N[C@H](C(=O)N[C@@H](CO)C(=O)N[C@@H](Cc1ccccc1)C(=O)N[C@@H](CC(C)C)C(=O)N[C@@H](CO)C(=O)N[C@@H](CCCCN)C(=O)N[C@H](C(=O)N[C@@H](CC(C)C)C(=O)O)C(C)C)[C@H](C)O | 16.7 | 34.6 | 2.07 |  |
| CC[C@H](C)[C@H](NC(=O)[C@H](CC(C)C)NC(=O)[C@H](C)NC(=O)[C@@H]1CCCN1C(=O)[C@H](CCCNC(=N)N)NC(=O)[C@@H](N)Cc1ccccc1)C(=O)N[C@H](C(=O)N[C@@H](CCCNC(=N)N)C(=O)N[C@H](C(=O)N[C@@H](CCCCN)C(=O)NCC(=O)N[C@H](C(=O)N[C@@H](CCCNC(=N)N)C(=O)N[C@@H](CC(C)C)C(=O)O)[C@H](C)O)[C@H](C)O)C(C)C [Hyposin-5] (H-FRPALIVR[aThr]KG[aThr]RL-OH) | > 61.4 | > 61.4 |  |  |
| CC[C@H](C)[C@H](NC(=O)[C@@H]1CCCN1C(=O)[C@H](Cc1cnc[nH]1)NC(=O)[C@H](CCCCN)NC(=O)[C@@H]1CCCN1C(=O)[C@@H](N)CCCNC(=N)N)C(=O)N[C@@H](CCCCN)C(=O)N[C@@H](Cc1cnc[nH]1)C(=O)N[C@@H](CCC(N)=O)C(=O)NCC(=O)N[C@@H](CC(C)C)C(=O)N1CCC[C@H]1C(=O)N[C@@H](CCC(N)=O)C(=O)N[C@@H](CCC(=O)O)C(=O)N[C@H](C(=O)N[C@@H](CC(C)C)C(=O)N[C@@H](CC(N)=O)C(=O)N[C@@H](CCC(=O)O)C(=O)N[C@@H](CC(N)=O)C(=O)N[C@@H](CC(C)C)C(=O)N[C@@H](CC(C)C)C(=O)N[C@@H](CCCNC(=N)N)C(=O)N[C@@H](Cc1ccccc1)C(=O)O)C(C)C [ISRACIDIN] | > 36.2 | > 36.2 |  |  |
| CC[C@H](C)[C@H](NC(=O)[C@H](CO)NC(=O)[C@H](CC(C)C)NC(=O)[C@H](Cc1ccccc1)NC(=O)CN)C(=O)N[C@@H](CC(C)C)C(=O)N[C@@H](CCCCN)C(=O)N[C@@H](CCCCN)C(=O)N[C@H](C(=O)N[C@@H](CC(C)C)C(=O)N1CCC[C@H]1C(=O)N[C@@H](CCCCN)C(=O)N[C@H](C(=O)N[C@@H](CCSC)C(=O)N[C@@H](C)C(=O)N[C@@H](Cc1cnc[nH]1)C(=O)N[C@@H](CCSC)C(=O)N[C@@H](CCCCN)C(N)=O)C(C)C)C(C)C [MELECTIN] |  | 7.75 |  |  |
| CC[C@H](C)[C@H](NC(=O)[C@H](CCCNC(=N)N)NC(=O)[C@H](CC(C)C)NC(=O)[C@H](CCC(N)=O)NC(=O)[C@H](CCCCN)NC(=O)[C@H](CC(C)C)NC(=O)[C@H](CC(C)C)NC(=O)[C@H](CC(C)C)NC(=O)[C@@H](NC(=O)[C@H](CCCCN)NC(=O)[C@H](CC(=O)O)NC(=O)[C@H](C)NC(=O)[C@@H](NC(=O)[C@H](CCCCN)NC(=O)[C@H](CCCCN)NC(=O)[C@H](CC(=O)O)NC(=O)[C@@H](NC(=O)[C@@H](N)Cc1cnc[nH]1)C(C)C)C(C)C)C(C)C)C(=O)N[C@@H](CCSC)C(=O)N[C@@H](CCCNC(=N)N)C(=O)N[C@@H](CC(C)C)C(=O)N[C@@H](CC(C)C)C(=O)N[C@H](C(=O)N[C@@H](CCCNC(=N)N)C(=O)N[C@@H](CC(C)C)C(=O)O)[C@@H](C)O [SPINIGERIN] | 3.05 | > 33.3 | > 10.9 |  |
| Cc1cn([C@H]2C[C@H](N=[N+]=[N-])[C@@H](CO)O2)c(=O)[nH]c1=O [ZIDOVUDINE] |  | > 0.5 |  |  |
| H-FFHHIFRGIVHVGKTIHRLVTG-OH [Piscidin 3] |  | 6.9 |  |  |
| H-GAWKNFWSSLRKGFYDGEAGRAIRR-OH | > 34.1 | > 34.1 |  |  |
| H-GFGKAFHSVSNFAKKHKTA-NH2 [STYELIN A] | > 48.5 | > 48.5 |  |  |
| H-GFKDLLKGAAKALVKTVLF-NH2 [Ascaphin-8] | 1.2 | 2.9 | 2.4 |  |
| H-GFKRIVQRIKDFLRNLV-NH2 | 0.76 | 10.8 | 14.2 |  |
| H-GFLDIIEKIAKSW-OH | 10.5 | > 65.8 | > 6.3 |  |
| H-GIFDKLAKEISIW-OH | > 65.8 | > 65.8 |  |  |
| H-GIIDIAKKLFESW-OH | 20.1 | > 65.8 | > 3.3 |  |
| H-GIWDTIKSMGKVFAGKILQNL-NH2 [Brevinin-2] | 1.65 | 7.42 | 4.49 |  |
| H-GIWSDLAEIIKKF-OH |  | > 65.8 |  |  |
| H-GKPRPYSPRPTSHPRPIRV-OH [DROSOCIN] | > 45.5 | > 45.5 |  |  |
| H-GLADFLNKAVGKVVDFVKS-NH2 [Desertcolin 1] | > 49.9 | > 49.9 |  |  |
| H-GLFDIIKKIAESW-OH | 11.7 | 37 | 3.2 |  |
| H-GLLGLLGSVVSHVVPAIVGHF-NH2 [Maculatin 1.3] | 4 | 8.02 | 2.01 |  |
| H-GLNTLKKVFQGLHEAIKLINNHVQ-OH | 35.7 | > 36.8 |  |  |
| H-GLRRLLGRLLRRLGRLLLR-OH | 4.4 | 25.7 | 5.8 |  |

| Compound | EC50 [1, 4] [µM] | CC50 at 144 h [2] [µM] | selectivity ratio [3] | EC50 ([1]; cem-ss) [µM] |
| --- | --- | --- | --- | --- |
| H-GLRSKIWLWVLLMIWQESNKFKKM-OH | 31.6 | > 32.9 | > 1.04 |  |
| H-GLRSRIWLWVLLMIWQESNRFKRM-OH | 1.25 | > 32.1 | > 25.7 |  |
| H-GLWEKIDKFASII-OH | > 65.8 | > 65.8 |  |  |
| H-GMASKAGAIAGKIAKVALKAL-NH2 | > 50.8 | > 50.8 |  |  |
| H-GNNRPVYIPQPRPPHPRI-OH [Apidaecin IA] | > 47.4 | > 47.4 |  |  |
| H-GWFDIIKKIASEL-OH | 10.7 | 38.9 | 3.6 |  |
| H-GWFDVVKHIAKRF-NH2 | 2.99 | 10.6 | 3.55 |  |
| H-GWLKKIESIIDAF-OH | 29.5 | > 65.8 | > 2.2 |  |
| H-IKWKKLLRAAKRIL-NH2 | > 57.6 | 1.3 | < 0.02 |  |
| H-ILGPVLGLVSDTLDDVLGIL-OH | > 49.4 | > 49.4 |  |  |
| H-ILGPVLGLVSRTLRRVLGIL-OH | 2.2 | 8.7 | 3.9 |  |
| H-INLKAIAALAKKLL-OH | > 67.6 | > 67.6 |  |  |
| H-IWLTALKFLGKHAAKHLAKQQLSKL-OH [Lycotoxin I] | > 35.2 | 2.4 | < 0.07 |  |
| H-KGRGKQGGKVRAKAKTRSS-OH [Parasin I] | > 50 | > 50 |  |  |
| H-LLKELWTKIKGAGKAVLGKIKGLL-OH [Ponericin L2] |  | 24.7 | 17.6 | 1.4 |
| H-NLVSGLIEARKYLEQLHRKLKNRKV-OH | > 33.3 | > 33.3 |  |  |
| H-RQRVEELSKFSKKGAAARRRK-OH [Misgurin] | > 40 | > 40 |  |  |
| H-SLSRFLRFLKIVYRRAF-NH2 | 0.83 | 8.6 | 10.4 |  |
| H-SWKSMAKKLKEYMEKLKQRA-OH [Latarcin 3a] | 32.7 | > 40.3 | > 1.23 |  |
| H-VDKPDYRPRPRPPNM-OH [Metalnikowin I] | > 54.4 | > 54.4 |  |  |
| H-VFQFLGRIIHHVGNFVHGFSHVF-OH [Clavanin B] | 7.1 | 37.1 | > 5.18 |  |

— ChEMBL document CHEMBL1240406, “Identification of novel human immunodeficiency virus type 1-inhibitory peptides based on the antimicrobial peptide database” (Antimicrob Agents Chemother, 2010)
